Reference: ChEMBL document CHEMBL2169847, “New tricks for an old natural product: discovery of highly potent evodiamine derivatives as novel antitumor agents by systemic structure-activity relationship analysis and biological evaluations” (J Med Chem, 2012)
Activity calls are given as the source filed them. The calls are words filed in the database; no cut-off is given here.

Key:
[1] = Toxicity in mouse; assay type: organism-based; conditions: in vivo
[2] = tested on: A549; test: Cytotoxicity against human A549 cells incubated for 72 hrs by MTT assay; assay type: functional; conditions: A549, 72 h
Method in brief: (§1)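 MTT assay. Cells seeded at 5 × 10³/well and grown 24 h at 37 °C, 5% CO₂. Compounds added at several concentrations in triplicate wells, with 0.1% DMSO control, for 72 h. MTT then added for 4 h, formazan dissolved in DMSO, and absorbance read at 570 nm. GI₅₀ by Logit method; three experiments.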

[3] = tested on: HCT-116; test: Cytotoxicity against human HCT116 cells incubated for 72 hrs by MTT assay; assay type: functional; conditions: HCT-116, 72 h; method in brief: as §1
[4] = tested on: MDA-MB-435; test: Cytotoxicity against human MDA-MB-435 cells incubated for 72 hrs by MTT assay; assay type: functional; conditions: MDA-MB-435, 72 h; method in brief: as §1
[5] = biological target: T1, DNA topoisomerase 1 (Homo sapiens) (UniProt P11387); test: Inhibition of Top1 assessed as suppression of supercoiled pBR322 DNA relaxation measuring appearance of short DNA fragments at 500 uM incubated for 15 mins by electrophoresis method
T1 sequence (whole entry): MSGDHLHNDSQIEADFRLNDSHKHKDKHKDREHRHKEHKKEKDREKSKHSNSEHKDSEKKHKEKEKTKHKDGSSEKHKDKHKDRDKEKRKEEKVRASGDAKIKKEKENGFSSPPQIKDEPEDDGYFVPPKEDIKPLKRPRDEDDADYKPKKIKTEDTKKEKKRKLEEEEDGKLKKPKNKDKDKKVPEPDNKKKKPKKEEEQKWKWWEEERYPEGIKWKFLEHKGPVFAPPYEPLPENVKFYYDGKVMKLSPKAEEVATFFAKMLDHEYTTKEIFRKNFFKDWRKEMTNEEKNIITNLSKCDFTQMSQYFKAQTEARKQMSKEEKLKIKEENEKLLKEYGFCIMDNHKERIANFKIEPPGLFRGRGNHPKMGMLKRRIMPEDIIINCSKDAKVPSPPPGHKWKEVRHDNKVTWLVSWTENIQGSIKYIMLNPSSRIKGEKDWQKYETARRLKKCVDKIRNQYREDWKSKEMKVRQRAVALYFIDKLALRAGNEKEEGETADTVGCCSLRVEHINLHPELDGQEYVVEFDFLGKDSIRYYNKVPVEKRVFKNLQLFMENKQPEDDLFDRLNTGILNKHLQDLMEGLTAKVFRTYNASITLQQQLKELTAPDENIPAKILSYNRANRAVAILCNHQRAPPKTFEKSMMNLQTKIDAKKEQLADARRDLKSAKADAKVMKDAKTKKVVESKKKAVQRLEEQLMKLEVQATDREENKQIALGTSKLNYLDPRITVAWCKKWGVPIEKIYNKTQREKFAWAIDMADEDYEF

[6] = biological target: T1, DNA topoisomerase 1 (Homo sapiens); test: Inhibition of Top1 assessed as suppression of supercoiled pBR322 DNA relaxation measuring appearance of short DNA fragments at 100 uM incubated for 15 mins by electrophoresis method
[7] = tested on: Nucleic Acid; test: Induction of DNA intercalation in Escherichia coli pBR322 DNA assessed as induction of supercoiled DNA at 1 ug/ml incubated for 15 mins by electrophoresis based Top1 unwinding assay; assay type: nucleic-acid assay
Method in brief: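 pBR322 plasmid (0.25 μg) preincubated with 100 μM compound or 1 μg/mL ethidium bromide, 37 °C, 15 min, in Top1 buffer (35 mM Tris-HCl pH 8.0, 72 mM KCl, 5 mM MgCl2, 5 mM DTT, 5 mM spermidine, 0.1% BSA). 5 U Top1 then added for 60 min at 37 °C. Stopped with SDS and proteinase K (50 °C, 20 min), phenol/chloroform extracted, agarose gel.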

[8] = tested on: HL-60; test: Cytotoxicity against human HL60 cells incubated for 72 hrs by MTT assay; assay type: functional; conditions: HL-60, 72 h; method in brief: as §1
[9] = tested on: A549; test: Antitumor activity against human A549 cells xenografted in BALB/C nude mouse assessed as tumor growth inhibition at 1 mg/kg, ip for 13 days measured on 30 to 33 days post implantation; assay type: functional, organism-based; set-up: dose 1 mg/kg
Method in brief: (§2)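 Cells implanted subcutaneously in right axilla of nude mice; dosing began at tumor volume about 100−300 mm³ (day 17). Randomized, six mice per treatment group and eight controls; ip injection. Tumor volume by caliper, TV = 1/2 × a × b², with body weight every 4 days. Mice sacrificed day 30−33 and tumors removed. Mean SEM, Student's t test versus control.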

[10] = tested on: Mus musculus; test: Toxicity in BALB/C nude mouse xenografted with human A549 cells assessed as reduction in body weight at 1 mg/kg, ip for 13 days measured on 30 to 33 days post implantation; assay type: organism-based; set-up: dose 1 mg/kg, route intraperitoneal; conditions: in vivo; method in brief: as §2
[11] = biological target: DNA topoisomerase 2-alpha (Homo sapiens) (UniProt P11388); test: Inhibition of human Top2alpha assessed as suppression of supercoiled pBR322 DNA relaxation at 50 uM incubated for 30 mins by electrophoresis method
[12] = tested on: HepG2; test: Cytotoxicity against human HepG2 cells incubated for 72 hrs by MTT assay; assay type: functional; conditions: HepG2, 72 h; method in brief: as §1
[13] = tested on: U2OS; test: Cytotoxicity against human U2OS cells incubated for 72 hrs by MTT assay; assay type: functional; method in brief: as §1
[14] = tested on: PANC-1; test: Cytotoxicity against human PANC1 cells incubated for 72 hrs by MTT assay; assay type: functional; conditions: PANC-1, 72 h; method in brief: as §1
[15] = tested on: PC-3; test: Cytotoxicity against human PC3 cells incubated for 72 hrs by MTT assay; assay type: functional; conditions: PC-3, 72 h; method in brief: as §1
[16] = biological target: DNA topoisomerase 2-alpha (Homo sapiens) (UniProt P11388); test: Inhibition of human Top2alpha assessed as suppression of supercoiled pBR322 DNA relaxation at 50 uM incubated for 30 mins in presence of excess ATP level by electrophoresis method
[17] = tested on: SAOS-2; test: Cytotoxicity against human Saos2 cells incubated for 72 hrs by MTT assay; assay type: functional; conditions: SAOS-2, 72 h; method in brief: as §1

DNA topoisomerase 2-alpha (Homo sapiens), sequence (P11388 whole entry): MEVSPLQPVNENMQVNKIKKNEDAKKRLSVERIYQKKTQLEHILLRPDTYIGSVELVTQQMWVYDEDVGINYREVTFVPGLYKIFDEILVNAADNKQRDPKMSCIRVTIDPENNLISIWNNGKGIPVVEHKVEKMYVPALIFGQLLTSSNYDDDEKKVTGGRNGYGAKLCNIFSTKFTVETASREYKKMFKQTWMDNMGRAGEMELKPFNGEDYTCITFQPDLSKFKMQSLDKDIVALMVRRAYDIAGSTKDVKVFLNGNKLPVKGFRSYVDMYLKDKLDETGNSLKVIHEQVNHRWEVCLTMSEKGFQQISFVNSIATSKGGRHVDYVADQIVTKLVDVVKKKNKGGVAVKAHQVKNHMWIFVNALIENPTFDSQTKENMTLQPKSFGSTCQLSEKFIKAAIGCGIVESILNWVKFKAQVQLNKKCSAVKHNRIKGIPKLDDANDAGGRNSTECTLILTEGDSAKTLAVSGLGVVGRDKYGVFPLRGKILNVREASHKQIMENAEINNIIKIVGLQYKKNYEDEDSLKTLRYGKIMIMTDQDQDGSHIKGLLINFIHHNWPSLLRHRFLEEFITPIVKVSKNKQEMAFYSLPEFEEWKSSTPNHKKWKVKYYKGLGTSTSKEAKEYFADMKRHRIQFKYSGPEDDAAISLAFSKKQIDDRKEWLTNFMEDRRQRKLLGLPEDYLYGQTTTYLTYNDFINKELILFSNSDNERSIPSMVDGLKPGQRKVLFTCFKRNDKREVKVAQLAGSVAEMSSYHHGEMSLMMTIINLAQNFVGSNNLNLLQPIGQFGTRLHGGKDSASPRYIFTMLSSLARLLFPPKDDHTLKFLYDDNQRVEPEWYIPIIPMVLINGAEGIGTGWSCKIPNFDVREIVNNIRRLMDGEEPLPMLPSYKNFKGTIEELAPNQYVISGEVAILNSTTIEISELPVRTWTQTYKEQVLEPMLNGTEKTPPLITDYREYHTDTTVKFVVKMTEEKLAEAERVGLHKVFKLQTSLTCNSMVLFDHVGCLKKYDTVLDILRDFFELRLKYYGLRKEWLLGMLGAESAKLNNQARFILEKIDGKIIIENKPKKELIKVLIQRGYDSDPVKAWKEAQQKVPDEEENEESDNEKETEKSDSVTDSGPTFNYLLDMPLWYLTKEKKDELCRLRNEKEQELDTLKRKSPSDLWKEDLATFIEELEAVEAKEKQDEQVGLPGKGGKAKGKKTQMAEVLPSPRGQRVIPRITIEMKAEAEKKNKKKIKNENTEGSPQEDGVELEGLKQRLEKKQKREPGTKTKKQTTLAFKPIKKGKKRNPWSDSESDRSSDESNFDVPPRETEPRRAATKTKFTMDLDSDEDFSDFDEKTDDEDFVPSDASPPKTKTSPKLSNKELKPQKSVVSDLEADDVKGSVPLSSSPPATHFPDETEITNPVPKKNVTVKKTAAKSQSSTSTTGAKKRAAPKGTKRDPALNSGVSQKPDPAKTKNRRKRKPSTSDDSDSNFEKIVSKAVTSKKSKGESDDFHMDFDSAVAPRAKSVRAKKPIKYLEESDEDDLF

With `CN1c2ccccc2C(=O)N2CCc3c([nH]c4ccccc34)[C@H]21` [EVODIAMINE] the LD50 [1] was 77.8 mg/kg.
Compound `CN1c2ccccc2C(=O)N2CCc3c([nH]c4ccccc34)[C@@H]21` [EVODIAMINE] has a GI50 [2] of 100 µM, a GI50 [3] of 100 µM and a GI50 [4] of 20.2 µM. For the same compound, the inhibition [5] was “Active” and the inhibition [6] was “inactive”.
In the case of `CC[n+]1c(-c2ccccc2)c2cc(N)ccc2c2ccc(N)cc21`, the Activity [7] is reported as “Active”.
For `CN1c2ccc(F)cc2C(=O)N2CCc3c([nH]c4ccccc34)C21` (stereo unspecified), the GI50 [8] was less than 0.003 µM, the GI50 [2] was less than 0.003 µM and the GI50 [3] was less than 0.003 µM. For the same compound, the GI50 [4] was less than 0.003 µM, the TGI [9] was “Active” and the Activity [10] was “Non-toxic”. The inhibition [11] was “Active”, the GI50 [12] was 188 µM and the GI50 [13] was 129 µM. The GI50 [14] was 1.7 µM, the GI50 [15] was 34.2 µM and the inhibition [16] was “inactive”. The inhibition [6] was “Active” and the GI50 [17] was 205 µM.
